Like-named read-outs stand apart in the source and are kept apart here.
Key:
Type in all cases: cell-based
MCF-7 = experiment: MTT cytotoxicity assay, MCF-7
How it was run: (§1)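 MTT viability assay run in parallel on MCF-7, HeLa and non-cancerous HUVEC cells. Test concentrations: benzimidazole derivatives at 50–250 μM and benzothiazole derivatives at 5–100 μM. IC50 derived from the MTT read-out.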

HeLa = experiment: MTT cytotoxicity assay, HeLa; conditions: read-out: IC50 HeLa
How it was run: as §1

HUVEC = experiment: MTT cytotoxicity assay, HUVEC; conditions: read-out: IC50 HUVEC
How it was run: as §1

[1] = read-out: IC50 MCF-7, MTT, MCF-7 cells

Compound: COc1cccc2c1C(=O)c1c(O)c3c(c(O)c1C2=O)C[C@@](O)(C(=O)CO)C[C@@H]3O[C@H]1C[C@H](N)[C@H](O)[C@H](C)O1 [Doxorubicin]
- IC50 (MCF-7; Homo sapiens, MCF7, read-out: IC50 MCF-7): 17.44 ± 0.04 µM
- IC50 (HeLa; Homo sapiens, HeLa): 1.45 ± 0.15 µM
- IC50 (HUVEC; Homo sapiens, HUVEC): 93 ± 0.54 µM

Compound: Nc1c(C(=O)Nc2ccc(F)cc2)sc2nc(-c3cccs3)cc(C(F)(F)F)c12 [FDI-6]
- IC50 (MCF-7; [1]): 25.8 ± 2.41 µM
- IC50 (HeLa; MTT, HeLa cells): 18.9 ± 0.89 µM
- IC50 (HUVEC; MTT, non-cancerous HUVEC line): 240.3 ± 1.14 µM

Compound: N#Cc1ccc(COC[C@H]2O[C@@H](n3c(NCc4ccc(Cl)c(Cl)c4)nc4c(N)ncnc43)[C@H](O)[C@@H]2O)cc1 [VER-155008]
- IC50 (MCF-7; [1]): 23.9 ± 1.09 µM
- IC50 (HeLa; MTT, HeLa cells): 55.26 ± 0.25 µM
- IC50 (HUVEC; MTT, non-cancerous HUVEC line): 150 ± 2.23 µM

Source: publication PMC12491069 (Bioorganic & medicinal chemistry letters, 2025)
